Measured values: ChEMBL document CHEMBL1949512, “RO4383596, an orally active KDR, FGFR, and PDGFR inhibitor: synthesis and biological evaluation” (Bioorg Med Chem, 2005)

Columns and labels:
Mus musculus [1] = test: Dose normalized AUC in […] mouse at 100 mg/kg, po; assay type: ADME, organism-based; parameters: dose 100 mg/kg, route oral; details: in vivo
Summary of the method: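 A separate group of female mice received one 100 mg/kg oral dose. Median PK parameters were calculated for that cohort.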

[2] = target: Epidermal growth factor receptor (Homo sapiens, UniProt P00533); test: Inhibition of human recombinant His-tagged intracellular domain of EGFR using biotin-EEEEYFELV as substrate by HTRF assay
MDA-MB-435 = test: Antiproliferative activity against human MDA-MB-435 cells
[3] = target: Protein kinase C delta type (Homo sapiens, UniProt Q05655); test: Inhibition of PKCdelta by IMAP assay
Summary of the method: (§1)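 IMAP fluorescence-polarization assay, in which phosphorylated fluorescent peptide substrates bind immobilized metal beads. Reactions ran at ATP three times Km.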

[4] = target: Mitogen-activated protein kinase 1 (Homo sapiens, UniProt P28482); test: Inhibition of ERK2 by IMAP assay; summary of the method: as §1
Mus musculus [5] = test: Antiangiogenic activity in C57/BL6 mouse cornea assessed as inhibition of VEGF-induced angiogenesis at 100 mg/kg, po bid for 7 days by corneal pocket assay relative to control; assay type: functional; details: 168 h
Summary of the method: (§2)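 VEGF-impregnated pellets were implanted in corneas of female C57/BL6 mice aged 5–7 weeks. Oral twice-daily dosing started the same day and ran 7 days. The area of vascularization was then quantitated relative to animals given vehicle (2% Klucel LF, 0.1% Tween 80 in water).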

Ephrin type-B receptor 3 = target: T1, Ephrin type-B receptor 3 (Homo sapiens, UniProt P54753); test: Inhibition of EphB3
T1 sequence (P54753 whole entry): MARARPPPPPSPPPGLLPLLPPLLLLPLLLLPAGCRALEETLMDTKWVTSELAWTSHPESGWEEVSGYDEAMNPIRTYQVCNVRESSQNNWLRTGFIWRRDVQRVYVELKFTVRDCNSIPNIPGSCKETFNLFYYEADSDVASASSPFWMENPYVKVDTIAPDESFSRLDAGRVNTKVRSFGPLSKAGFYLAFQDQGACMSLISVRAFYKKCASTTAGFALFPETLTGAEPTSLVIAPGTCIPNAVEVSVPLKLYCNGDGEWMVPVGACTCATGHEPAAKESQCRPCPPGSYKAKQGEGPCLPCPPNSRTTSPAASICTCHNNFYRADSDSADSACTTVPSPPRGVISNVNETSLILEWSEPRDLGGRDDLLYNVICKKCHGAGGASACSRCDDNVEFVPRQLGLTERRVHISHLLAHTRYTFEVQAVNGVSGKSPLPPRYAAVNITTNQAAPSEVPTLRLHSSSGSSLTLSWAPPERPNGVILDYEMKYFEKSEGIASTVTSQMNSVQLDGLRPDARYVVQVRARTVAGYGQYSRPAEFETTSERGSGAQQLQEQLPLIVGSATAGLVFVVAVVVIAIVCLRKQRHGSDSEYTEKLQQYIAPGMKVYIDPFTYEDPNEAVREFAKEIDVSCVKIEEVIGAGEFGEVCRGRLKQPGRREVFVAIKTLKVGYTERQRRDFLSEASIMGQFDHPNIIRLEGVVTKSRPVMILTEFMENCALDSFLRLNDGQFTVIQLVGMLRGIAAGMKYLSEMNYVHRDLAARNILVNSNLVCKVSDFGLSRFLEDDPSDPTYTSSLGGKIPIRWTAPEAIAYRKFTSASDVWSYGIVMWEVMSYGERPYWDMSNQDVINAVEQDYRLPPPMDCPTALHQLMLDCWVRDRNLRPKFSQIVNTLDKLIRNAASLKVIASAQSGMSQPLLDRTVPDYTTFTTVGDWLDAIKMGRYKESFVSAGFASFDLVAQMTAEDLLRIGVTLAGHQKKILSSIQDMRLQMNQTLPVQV

Mus musculus [6] = test: Antiangiogenic activity in C57/BL6 mouse cornea assessed as inhibition of bFGF-induced angiogenesis at 25 mg/kg, po bid for 5 days by corneal pocket assay relative to control; assay type: functional; details: 120 h
Summary of the method: (§3)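 bFGF-impregnated pellets were implanted in corneas of female C57/BL6 mice aged 5–7 weeks. Oral dosing twice daily began the same day for 5 days. The neovascularized area was quantitated against vehicle-treated animals (2% Klucel LF, 0.1% Tween 80 in water).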

Mus musculus [7] = test: Dose normalized AUC in C57/BL6 mouse at 25 mg/kg, po bid for 5 days; assay type: ADME, organism-based; parameters: dose 25 mg/kg, route oral; details: in vivo, 120 h
Summary of the method: (§4)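 Female C57/BL6 mice were dosed orally twice daily for 5 days with a suspension in 2% Klucel LF/0.1% Tween 80 in water. Six mice per dose were split into two subgroups of three, each sampled at alternate time points. Retro-orbital blood was taken at 0, 1, 4 and 8 h post-dose into EDTA, and plasma was analysed by LC-MS/MS. Parameters come from mean concentrations; AUC0–8h by linear trapezoidal rule; Cmax and Tmax as observed.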

HUVEC = test: Antiangiogenic activity in HUVEC assessed as inhibition of VEGF-induced cell proliferation; details: Homo sapiens
Mus musculus [8] = test: Antiangiogenic activity in C57/BL6 mouse cornea assessed as inhibition of bFGF-induced angiogenesis at 100 mg/kg, po bid for 5 days by corneal pocket assay relative to control; assay type: functional; details: 120 h; summary of the method: as §3
[9] = target: Cyclin-dependent kinase 1/cyclin B1 (Homo sapiens, UniProt P06493); test: Inhibition of CDK1/cyclin B by IMAP assay; assay type: protein-complex assay; summary of the method: as §1
[10] = AUC in C57/BL6 mouse at 25 mg/kg, po bid for 5 days; assay type: ADME, organism-based; parameters: dose 25 mg/kg, route oral; details: plasma; summary of the method: as §4
RKO = test: Antiproliferative activity against human RKO cells
[11] = Cmax in C57/BL6 mouse at 100 mg/kg, po bid for 5 days; assay type: ADME, organism-based; parameters: dose 100 mg/kg, route oral; details: in vivo; summary of the method: as §4
[12] = Clearance in Wistar rat at 5 mg/kg, iv; assay type: ADME, organism-based; parameters: dose 5 mg/kg, route intravenous; details: in vivo
Summary of the method: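 Wistar rats received one dose, either iv 5 mg/kg via femoral arterial catheter (2% DMA/10% PEG400/88% of 40% HPBCD) or po 50 mg/kg (2% Klucel LF/0.1% Tween 80). Blood came from an implanted jugular catheter, up to 24 h (iv) or 48 h (po), into EDTA. Plasma LC-MS/MS; individual non-compartmental parameters were averaged.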

Mus musculus [13] = test: Antiangiogenic activity in C57/BL6 mouse cornea assessed as inhibition of VEGF-induced angiogenesis at 25 mg/kg, po bid for 7 days by corneal pocket assay relative to control; assay type: functional; details: 168 h; summary of the method: as §2
[14] = target: T2, Serine/threonine-protein kinase Sgk1 (Homo sapiens, UniProt O00141); test: Inhibition of SGK
T2 sequence (O00141 whole entry): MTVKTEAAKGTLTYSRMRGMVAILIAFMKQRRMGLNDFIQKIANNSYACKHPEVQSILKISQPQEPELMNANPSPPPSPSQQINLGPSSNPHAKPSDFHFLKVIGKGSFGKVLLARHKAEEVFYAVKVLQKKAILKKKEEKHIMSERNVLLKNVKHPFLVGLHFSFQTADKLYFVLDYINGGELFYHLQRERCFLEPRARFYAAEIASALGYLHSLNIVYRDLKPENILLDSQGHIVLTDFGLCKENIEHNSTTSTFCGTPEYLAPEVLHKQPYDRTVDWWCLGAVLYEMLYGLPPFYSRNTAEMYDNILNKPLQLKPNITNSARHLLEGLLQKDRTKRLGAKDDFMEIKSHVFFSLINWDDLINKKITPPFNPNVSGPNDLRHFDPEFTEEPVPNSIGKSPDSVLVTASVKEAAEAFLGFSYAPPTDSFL

Protein kinase C delta type, sequence (Q05655 whole entry): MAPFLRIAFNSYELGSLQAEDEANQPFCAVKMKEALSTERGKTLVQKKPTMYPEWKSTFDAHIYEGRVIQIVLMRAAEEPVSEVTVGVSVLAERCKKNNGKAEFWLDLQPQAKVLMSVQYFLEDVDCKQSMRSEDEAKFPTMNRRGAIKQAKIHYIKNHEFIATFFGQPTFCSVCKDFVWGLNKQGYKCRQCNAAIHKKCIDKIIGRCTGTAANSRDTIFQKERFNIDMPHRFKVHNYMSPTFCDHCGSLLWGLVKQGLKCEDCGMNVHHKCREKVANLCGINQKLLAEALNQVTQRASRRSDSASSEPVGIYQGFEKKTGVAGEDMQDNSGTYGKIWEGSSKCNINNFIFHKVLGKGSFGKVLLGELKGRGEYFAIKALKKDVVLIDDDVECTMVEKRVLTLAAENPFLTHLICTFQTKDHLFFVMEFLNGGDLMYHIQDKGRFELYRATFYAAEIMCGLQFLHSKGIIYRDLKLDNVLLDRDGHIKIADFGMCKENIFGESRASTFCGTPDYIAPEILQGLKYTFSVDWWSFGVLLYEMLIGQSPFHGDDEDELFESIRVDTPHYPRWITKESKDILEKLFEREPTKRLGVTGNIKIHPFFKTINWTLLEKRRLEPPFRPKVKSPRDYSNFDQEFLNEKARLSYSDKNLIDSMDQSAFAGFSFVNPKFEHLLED
Cyclin-dependent kinase 1/cyclin B1, sequence (P06493 whole entry): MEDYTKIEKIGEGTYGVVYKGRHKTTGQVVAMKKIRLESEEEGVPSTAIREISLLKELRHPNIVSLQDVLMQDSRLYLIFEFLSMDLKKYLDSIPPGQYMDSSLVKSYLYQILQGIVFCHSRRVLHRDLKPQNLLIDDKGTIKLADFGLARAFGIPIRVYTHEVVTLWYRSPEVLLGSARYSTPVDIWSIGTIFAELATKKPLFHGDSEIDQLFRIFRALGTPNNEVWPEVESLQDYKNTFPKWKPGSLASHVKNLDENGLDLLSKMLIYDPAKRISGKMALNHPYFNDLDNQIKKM
Cyclin-dependent kinase 1/cyclin B1, sequence (P14635 whole entry, further chain): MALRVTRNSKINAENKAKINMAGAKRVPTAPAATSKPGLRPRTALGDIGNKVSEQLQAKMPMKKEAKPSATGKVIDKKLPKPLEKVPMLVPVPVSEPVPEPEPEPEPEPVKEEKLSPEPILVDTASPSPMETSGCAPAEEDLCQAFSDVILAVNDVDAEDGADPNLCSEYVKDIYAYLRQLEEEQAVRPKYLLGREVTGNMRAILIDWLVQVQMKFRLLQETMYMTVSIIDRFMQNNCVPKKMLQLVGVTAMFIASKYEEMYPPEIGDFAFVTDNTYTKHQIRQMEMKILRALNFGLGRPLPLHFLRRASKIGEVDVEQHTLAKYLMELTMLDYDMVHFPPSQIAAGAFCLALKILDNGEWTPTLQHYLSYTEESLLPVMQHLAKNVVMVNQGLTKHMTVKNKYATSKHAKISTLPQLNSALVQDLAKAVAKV
Epidermal growth factor receptor, sequence (P00533 whole entry, the tested form may be a part): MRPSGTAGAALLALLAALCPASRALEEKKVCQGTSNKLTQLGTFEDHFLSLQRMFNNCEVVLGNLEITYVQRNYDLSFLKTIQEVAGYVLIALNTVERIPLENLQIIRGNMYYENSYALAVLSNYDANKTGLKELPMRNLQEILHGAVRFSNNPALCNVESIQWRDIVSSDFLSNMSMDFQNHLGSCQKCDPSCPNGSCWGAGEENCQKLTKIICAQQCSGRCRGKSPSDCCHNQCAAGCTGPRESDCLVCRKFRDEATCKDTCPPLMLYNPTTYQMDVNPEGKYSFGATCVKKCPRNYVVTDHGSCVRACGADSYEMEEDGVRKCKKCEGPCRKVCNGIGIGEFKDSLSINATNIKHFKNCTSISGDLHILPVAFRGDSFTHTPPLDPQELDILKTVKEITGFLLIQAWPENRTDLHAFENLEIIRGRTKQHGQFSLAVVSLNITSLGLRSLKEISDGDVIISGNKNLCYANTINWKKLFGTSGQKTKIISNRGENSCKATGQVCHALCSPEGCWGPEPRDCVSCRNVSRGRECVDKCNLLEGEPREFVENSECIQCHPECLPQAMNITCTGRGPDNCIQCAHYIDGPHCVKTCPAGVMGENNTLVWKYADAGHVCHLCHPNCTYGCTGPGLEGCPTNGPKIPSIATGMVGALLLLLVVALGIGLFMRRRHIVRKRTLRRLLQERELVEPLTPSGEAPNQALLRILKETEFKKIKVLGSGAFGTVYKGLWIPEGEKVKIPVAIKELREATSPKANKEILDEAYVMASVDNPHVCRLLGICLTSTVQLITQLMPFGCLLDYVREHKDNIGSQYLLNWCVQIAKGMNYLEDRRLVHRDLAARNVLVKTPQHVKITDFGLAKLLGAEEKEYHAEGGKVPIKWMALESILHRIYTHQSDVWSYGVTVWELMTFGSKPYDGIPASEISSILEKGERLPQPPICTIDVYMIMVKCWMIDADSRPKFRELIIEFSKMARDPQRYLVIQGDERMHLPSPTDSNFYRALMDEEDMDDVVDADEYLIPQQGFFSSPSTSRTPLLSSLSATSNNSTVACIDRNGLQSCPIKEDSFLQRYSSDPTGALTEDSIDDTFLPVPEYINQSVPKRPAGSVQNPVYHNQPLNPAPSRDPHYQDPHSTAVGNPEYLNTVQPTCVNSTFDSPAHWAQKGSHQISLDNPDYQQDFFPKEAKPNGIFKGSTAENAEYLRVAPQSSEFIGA
Mitogen-activated protein kinase 1, sequence (P28482 whole entry): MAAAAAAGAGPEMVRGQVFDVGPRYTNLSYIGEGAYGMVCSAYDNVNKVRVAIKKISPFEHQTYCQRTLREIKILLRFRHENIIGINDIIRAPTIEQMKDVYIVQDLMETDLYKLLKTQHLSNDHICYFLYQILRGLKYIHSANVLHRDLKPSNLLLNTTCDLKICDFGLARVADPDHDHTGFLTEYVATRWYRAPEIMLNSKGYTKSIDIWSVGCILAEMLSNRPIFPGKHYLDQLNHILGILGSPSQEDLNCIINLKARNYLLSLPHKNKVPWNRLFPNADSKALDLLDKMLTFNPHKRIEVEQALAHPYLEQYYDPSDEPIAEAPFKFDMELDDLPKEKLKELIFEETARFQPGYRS

- AUC/dose (Mus musculus [1]): 1458 ng·h/mL/mg/kg
- IC50 [2]: 0.31 µM
- IC50 (MDA-MB-435): 4.2 µM
- IC50 [3]: > 125 µM
- IC50 [4]: 3.04 µM
- IC50 (Ephrin type-B receptor 3): 1.09 µM
- AUC/dose (Mus musculus [7]): 1199 ng·h/mL/mg/kg
- IC50 [9]: > 125 µM
- AUC at 120 h [10]: 30000 ng·h/mL
- Cmax [11]: 47700 ng/mL
- clearance [12]: 23.1 mL/min/kg
- IC50 [14]: > 125 µM
Structure (SMILES): COc1ccc(N2Cc3cnc(Nc4ccccc4)nc3N([C@@H]3CC[C@@H](O)C3)C2=O)cc1 (racemic)
- inhibition in vivo at 100 mg/kg (Mus musculus [5]): 99%
- inhibition in vivo at 25 mg/kg (Mus musculus [6]): 72%
- IC50 (HUVEC): 0.068 µM
- inhibition in vivo at 100 mg/kg (Mus musculus [8]): 97%
- IC50 (RKO): 2.3 µM
- inhibition in vivo at 25 mg/kg (Mus musculus [13]): 81%
